Data: ChEMBL document CHEMBL1127562, “N-substituted spirosuccinimide, spiropyridazine, spiroazetidine, and acetic acid aldose reductase inhibitors derived from isoquinoline-1,3-diones. 2” (J Med Chem, 1994)
The source made the active and inactive calls. The calls are words filed in the database; no cut-off is given here.

How the values were obtained:
[1] = target: Aldo-keto reductase family 1 member B1 (Bos taurus) (UniProt P16116); test: Inhibition of aldose reductase activity in partially purified bovine lens preparation at 10e-5 M
In short: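 Partially purified bovine lens aldose reductase. Reduction of DL-glyceraldehyde substrate followed spectrophotometrically. Activity expressed as average inhibition at the tested concentrations, 1×10^-5, 1×10^-6, 1×10^-7 and 4×10^-6 M as printed; IC50 in M where given.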

Rattus norvegicus [2] = test: Tested for in vivo inhibition of galactitol accumulation in the lens of galactose-fed rats at the dose of 50 (mg/kg/day); format: functional, Lens of camera-type eye
Rattus norvegicus [3] = test: Tested for in vivo inhibition of galactitol accumulation in the sciatic nerve of galactose-fed rats at the dose of 50 (mg/kg/day); format: functional
In short: (§1)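 Rats fed a 20% galactose diet for 4 days, with test compound given in the diet at the stated daily dose (mg/kg/day). Read-out is inhibition of galactitol (polyol) accumulation in sciatic nerve. Values are % inhibition, mean ± SEM of six animals; p < 0.01 unless marked (some p < 0.05). NS = no significant inhibition of polyol accumulation. Tolrestat was the reference standard.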

[4] = target: Aldo-keto reductase family 1 member B1 (Bos taurus) (UniProt P16116); test: Inhibition of aldose reductase activity in partially purified bovine lens preparation at 4*10 e-8 M
Rattus norvegicus [5] = test: Tested for in vivo inhibition of galactitol accumulation in the sciatic nerve of galactose-fed rats at the dose of 47.7 (mg/kg/day); NS=Not significant; format: functional, organism-based
In short: (§2)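 Rats were given a 20% galactose diet for 4 days, with the test compound administered in the diet. Sciatic nerve galactitol accumulation was measured, and activity is given as % inhibition at the stated daily dose (mg/kg/day). Values are mean ± SEM, n = 6 animals; p < 0.01 unless indicated. NS means no significant inhibition of polyol accumulation.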

Rattus norvegicus [6] = test: Tested for in vivo inhibition of galactitol accumulation in the lens of galactose-fed rats at the dose of 47.7 (mg/kg/day); NS=Not significant; format: functional, organism-based; details: Lens of camera-type eye
Rattus norvegicus [7] = test: Tested for in vivo inhibition of galactitol accumulation in the sciatic nerve of galactose-fed rats at the dose of 1.0 (mg/kg/day); NS=Not significant; format: functional, organism-based; in short: as §2
Rattus norvegicus [8] = test: Tested for in vivo inhibition of galactitol accumulation in the lens of galactose-fed rats at the dose of 69.2 (mg/kg/day); NS=Not significant; format: functional, organism-based; details: Lens of camera-type eye
In short: (§3)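 Galactosemic rats were fed 20% galactose for 4 days, with the compound mixed into the diet. […] galactitol accumulation was measured, and activity is given as % inhibition at the stated daily dose (mg/kg/day). Values are mean ± SEM of six animals; p < 0.01 unless indicated. NS means no significant inhibition of polyol accumulation.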

Rattus norvegicus [9] = test: Tested for in vivo inhibition of galactitol accumulation in the sciatic nerve of galactose-fed rats at the dose of 69.2 (mg/kg/day); NS=Not significant; format: functional, organism-based; in short: as §1
Rattus norvegicus [10] = test: Tested for in vivo inhibition of galactitol accumulation in the lens of galactose-fed rats at the dose of 55 (mg/kg/day); NS=Not significant; format: functional, organism-based; details: Lens of camera-type eye
Rattus norvegicus [11] = test: Tested for in vivo inhibition of galactitol accumulation in the sciatic nerve of galactose-fed rats at the dose of 55 (mg/kg/day); NS=Not significant; format: functional, organism-based; in short: as §1
Rattus norvegicus [12] = test: Tested for in vivo inhibition of galactitol accumulation in the sciatic nerve of galactose-fed rats at the dose of 97.1 (mg/kg/day); NS=Not significant; format: functional, organism-based; in short: as §1
Rattus norvegicus [13] = test: Tested for in vivo inhibition of galactitol accumulation in the lens of galactose-fed rats at the dose of 97.1 (mg/kg/day); NS=Not significant; format: functional, organism-based; details: Lens of camera-type eye; in short: as §3
Rattus norvegicus [14] = test: Tested for in vivo inhibition of galactitol accumulation in the sciatic nerve of galactose-fed rats at the dose of 1.1 (mg/kg/day); format: functional; in short: as §2
Rattus norvegicus [15] = test: Tested for in vivo inhibition of galactitol accumulation in the sciatic nerve of galactose-fed rats at the dose of 25.1 (mg/kg/day); NS=Not significant; format: functional, organism-based; in short: as §2
Rattus norvegicus [16] = test: Tested for in vivo inhibition of galactitol accumulation in the lens of galactose-fed rats at the dose of 25.2 (mg/kg/day); NS=Not significant; format: functional, organism-based; details: Lens of camera-type eye
Rattus norvegicus [17] = test: Tested for in vivo inhibition of galactitol accumulation in the sciatic nerve of galactose-fed rats at the dose of 25.2 (mg/kg/day); NS=Not significant; format: functional, organism-based; in short: as §2
Rattus norvegicus [18] = test: Tested for in vivo inhibition of galactitol accumulation in the sciatic nerve of galactose-fed rats. at the dose of 1.0 (mg/kg/day); NS=Not significant; format: functional, organism-based; in short: as §1

Compound: O=C1c2ccccc2C2(CC(=O)N(N=C3CCCC3)C2=O)C(=O)N1Cc1nc2cc(C(F)(F)F)ccc2s1 (stereo not drawn)
- inhibition [1]: inactive
- Inhibition (Rattus norvegicus [2]): 28%
- Inhibition (Rattus norvegicus [3]): 92%

Compound: O=C(O)CC1C(=O)N(Cc2ccc(Br)cc2F)C(=O)c2cc(F)ccc21 (stereo not drawn)
- inhibition [4]: 42%

Compound: COC(=O)NC(=O)CC1C(=O)N(C)C(=O)c2cc(Cl)c(Cl)cc21 (stereo not drawn)
- inhibition [1]: 90%
- inhibition (Rattus norvegicus [5]): inactive
- inhibition (Rattus norvegicus [6]): inactive

Compound: CCCN1C(=O)CC2(C1=O)C(=O)N(Cc1ccc(Br)cc1F)C(=O)c1ccccc12 (stereo not drawn)
- inhibition [1]: inactive
- inhibition (Rattus norvegicus [7]): inactive

Compound: CN1C(=O)c2ccccc2C(CC(=O)O)C1=O (stereo not drawn)
- inhibition [1]: 70%
- inhibition (Rattus norvegicus [8]): inactive
- inhibition (Rattus norvegicus [9]): inactive

Compound: O=C(O)CN1C(=O)c2ccccc2C(Cc2ccc(Br)cc2F)C1=O (stereo not drawn)
- inhibition (Rattus norvegicus [10]): inactive
- inhibition (Rattus norvegicus [11]): inactive

Compound: O=C1c2ccccc2C2(CC(=O)N(N=C3CCOCC3)C2=O)C(=O)N1Cc1nc2cc(C(F)(F)F)ccc2s1 (stereo not drawn)
- inhibition [1]: inactive
- Inhibition (Rattus norvegicus [2]): 41%
- Inhibition (Rattus norvegicus [3]): 94%

Compound: O=C1CC2(N1)C(=O)N(Cc1ccc(Br)cc1F)C(=O)c1ccccc12 (stereo not drawn)
- inhibition (Rattus norvegicus [10]): inactive
- inhibition (Rattus norvegicus [11]): inactive

Compound: CN1C(=O)CC2(C1=O)C(=O)N(C)C(=O)c1ccc(Cl)cc12 (stereo not drawn)
- inhibition [1]: inactive
- inhibition (Rattus norvegicus [7]): inactive

Compound: CCN1C(=O)CC2(C1=O)C(=O)N(Cc1nc3cc(C(F)(F)F)ccc3s1)C(=O)c1ccc(F)cc12 (stereo not drawn)
- inhibition [1]: inactive

Compound: CC(=O)NN1C(=O)CC2(C(=O)N(Cc3nc4cc(C(F)(F)F)ccc4s3)C(=O)c3ccccc32)C1=O (stereo not drawn)
- inhibition [1]: inactive
- Inhibition (Rattus norvegicus [2]): 40%
- Inhibition (Rattus norvegicus [3]): 94%

Compound: CCCCN1C(=O)CC2(C1=O)C(=O)N(Cc1ccc(Br)cc1F)C(=O)c1ccccc12 (stereo not drawn)
- inhibition [1]: inactive
- inhibition (Rattus norvegicus [7]): inactive

Compound: CCCCN1C(=O)c2ccccc2C(CC(=O)NC(=O)OC)C1=O (stereo not drawn)
- inhibition [1]: inactive
- inhibition (Rattus norvegicus [12]): inactive
- inhibition (Rattus norvegicus [13]): inactive

Compound: CN1C(=O)CC2(C1=O)C(=O)N(Cc1ccc(Br)cc1F)C(=O)c1ccccc12 (stereo not drawn)
- inhibition [1]: inactive
- Inhibition (Rattus norvegicus [14]): 76%

Compound: CN1C(=O)CC2(C1=O)C(=O)N(Cc1ccc(C(F)(F)F)cc1)C(=O)c1ccccc12 (stereo not drawn)
- inhibition [1]: inactive
- inhibition (Rattus norvegicus [15]): inactive

Compound: CC(C)=NN1C(=O)CC2(C(=O)N(Cc3nc4cc(C(F)(F)F)ccc4s3)C(=O)c3ccccc32)C1=O (stereo not drawn)
- inhibition [1]: inactive
- Inhibition (Rattus norvegicus [2]): 37%
- Inhibition (Rattus norvegicus [3]): 95%

Compound: CN1C(=O)c2ccccc2C(CC(N)=O)C1=O (stereo not drawn)
- inhibition [1]: inactive
- inhibition (Rattus norvegicus [8]): inactive
- inhibition (Rattus norvegicus [9]): inactive

Compound: COC(=O)NC(=O)CC1C(=O)N(C)C(=O)c2cc(OC)ccc21 (stereo not drawn)
- inhibition [1]: 72%
- inhibition (Rattus norvegicus [16]): inactive
- inhibition (Rattus norvegicus [17]): inactive

Compound: CCCCN1C(=O)CC2(C1=O)C(=O)N(Cc1ccc(Br)cc1F)C(=O)c1ccc(F)cc12 (stereo not drawn)
- inhibition [1]: inactive
- inhibition (Rattus norvegicus [18]): inactive

Compound: NN1C(=O)CC2(C1=O)C(=O)N(Cc1nc3cc(C(F)(F)F)ccc3s1)C(=O)c1ccccc12 (stereo not drawn)
- inhibition [1]: inactive
- Inhibition (Rattus norvegicus [2]): 61%
- Inhibition (Rattus norvegicus [3]): 96%
